Experimental data from different studies.
Lines come from different studies, so protocols differ.

c1cc(-c2ccc3ncnc(NC4CCOCC4)c3c2)cc(N2CCOCC2)c1
solubility (aqueous buffer; pH 7.4; 25 °C): 202 µM

CO[C@H]1C[C@@H]2CC[C@@H](C)[C@@](O)(O2)C(=O)C(=O)N2CCCC[C@H]2C(=O)O[C@H]([C@H](C)C[C@@H]2CC[C@@H](O)[C@H](OC)C2)CC(=O)[C@H](C)/C=C(\C)[C@@H](O)[C@@H](OC)C(=O)[C@H](C)C[C@H](C)/C=C/C=C/C=C/1C
solubility (aqueous buffer; 18 h; pH 7.4): 6.03 µM

FC(F)(F)c1cc(Nc2ncnc3ccc(-c4cccc(N5CCOCC5)c4)cc23)ccc1Cl
solubility (aqueous buffer; pH 7.4; 25 °C): < 0.7 µM

COc1cccc(Cn2nc(-c3ccc(CO)o3)c3ccccc32)c1
solubility (aqueous buffer; 6 h; pH 7.4): 1 µg/mL

O=c1c2ccc(OCc3ccc(OC(F)(F)F)cc3)cc2[nH]c2cc(Cl)cc(F)c12
solubility (absorbance; aqueous buffer; 90 min; pH 7.4): < 3.12 µM

Cc1nsc(-c2nnc3n2CCN(C(=O)c2ccc(F)cc2)[C@@H]3C)n1
solubility (aqueous buffer; pH 7.4): 350 µg/mL

Cc1ccc(N(c2ccc(NC(=O)CN(C)c3ccccc3N3CCCC3=O)cn2)C(C)C)cc1
solubility (PBS; pH 7.4): 24 µM

Cc1ccc(Nc2cnnc3ccc(-c4ccc(N5CCCN(C)CC5)cc4)cc23)cn1
solubility (aqueous buffer; pH 7.4; 25 °C): 82 µM

CCOC(=O)C1=C(CN2CCC[C@@H]2C(=O)Nc2ccc(B(O)O)cc2)NC(c2nccs2)=N[C@H]1c1ccc(F)cc1Br
solubility (HPLC; aqueous buffer; pH 7): 2.57 µg/mL

CC(C)(C(=O)O)[C@@H](NC(=O)Cc1cccc(I)c1)c1ccc2oc(=O)[nH]c2c1
solubility (aqueous buffer; pH 6.8): > 700 µM

Cc1nc(Nc2ncnc3ccc(-c4cccc(N5CCOCC5)c4)cc23)oc1C
solubility (aqueous buffer; pH 7.4; 25 °C): 0.2 µM

O=C(O)c1cc(-c2ccc(-n3ccnn3)cc2)c2ccc(-c3ccc(C(F)(F)F)cc3)cc2c1
solubility (aqueous buffer; pH 7.4): 9.1 µg/mL

Cc1ccccc1CN1C(=O)C2=C(CCN(Cc3ccccc3)C2)N2CCN=C12
solubility (shake flask; aqueous buffer; pH 1): 62200 µg/mL

Cc1cc(/C=C/C#N)cc(C)c1Nc1ccnc(Nc2ccc(C#N)cc2)n1
solubility (water; 24 h; 37 °C): 0.2 µg/mL

CNS(=O)(=O)c1ccc(Nc2ncc3cc(Cl)c(=O)n(C4CCCC4)c3n2)c(C)c1
solubility (PBS; 2 h; pH 7.4): 0.3 µM

Cc1ccc(N(C)c2ccc(NC(=O)CN(C)c3cc(F)ccc3N3CCCC3=O)cc2)cc1
solubility (PBS; pH 7.4): 6.3 µM

O=C(Nc1ccc(OC(F)(F)F)cc1)N[C@H]1CC[C@H](Oc2ccc(C(=O)O)cc2)CC1
solubility (simulated gastric fluid; 30 min; pH 1; 37 °C; acidic): 0.0005 µg/mL

OCc1ccc(-c2nn(Cc3ccncc3)c3cccnc23)o1
solubility (aqueous buffer; 6 h; pH 7.4): > 30 µg/mL

O=C1COc2ccc(-c3cccc(Cl)c3)cc2N1Cc1noc(C2CCC2)n1
solubility (PBS; 8 h; pH 7.4): 100 µM

Cc1ccc(Oc2ccc(NC(=O)CN(C)c3ccccc3N3CCCC3=O)cc2)cc1
solubility (PBS; pH 7.4): 4.8 µM

O=C(O)Cc1ccccc1Nc1c(Cl)cccc1Cl
solubility (FeSSIF): 303 µM

COc1ncccc1Cn1nc(-c2ccc(CO)o2)c2ccccc21
solubility (aqueous buffer; 6 h; pH 7.4): > 33 µg/mL

CCCN(CCC)CCNc1ccc2c(=O)c3c([nH]c2c1)CCCC3
solubility (absorbance; aqueous buffer; 90 min; pH 7.4): > 500 µM

Clc1ccc(Nc2ncnc3ccc(-c4cccc(N5CCOCC5)c4)cc23)cc1Cl
solubility (aqueous buffer; pH 7.4; 25 °C): 4 µM

CCOC(=O)C1=C(CN2CCOCC2)NC(c2nccs2)=NC1c1ccc(F)cc1Br (stereo not drawn)
solubility (HPLC; aqueous buffer; pH 7): < 1 µg/mL

CNS(=O)(=O)c1ccc(Nc2ncc(C(F)(F)F)c(N3CCC[C@](C)(O)C3)n2)c(C)c1
solubility (FaSSIF; 2 h): 194 µM

CN1CCC(Nc2ncnc3ccc(-c4cccc(N5CCOCC5)c4)cc23)CC1
solubility (aqueous buffer; pH 7.4; 25 °C): 928 µM

CNS(=O)(=O)c1ccc(Nc2ncc(C(F)(F)F)c([C@H]3CC[C@](C)(O)CC3)n2)c(C)c1
solubility (FaSSIF; 2 h): 14 µM

NCc1ccc(-c2nn(Cc3ccncc3)c3ccccc23)o1
solubility (aqueous buffer; 6 h; pH 7.4): > 30 µg/mL

Cn1cc(-c2ccc3ccn(CC(=O)Nc4ccccc4Cl)c3c2)c(C(F)(F)F)n1
solubility (PBS; pH 7.4): < 2.7 µM

Cc1cc(-c2ccnc3[nH]cc(F)c23)cc(F)c1[C@@]1(O)[C@H](C)CN(C(=O)CN)C[C@@H]1C
solubility (aqueous buffer): 11.9 µg/mL

CN1CCN(c2ccc(-c3ccc4nncc(Nc5ccc(OC(F)(F)F)cc5)c4c3)cc2)CC1
solubility (aqueous buffer; pH 7.4; 25 °C): 2.5 µM

c1ccc(Oc2ccc(Nc3c4c(nc5ccccc35)CCC4)cc2)cc1
solubility (simulated gastric fluid; 30 min; pH 2; acidic): 25 to 50 µg/mL

OCc1ccc(-c2nn(Cc3cccnc3)c3cccnc23)o1
solubility (aqueous buffer; 6 h; pH 7.4): > 30 µg/mL

CC(=O)O[C@@H]1CC[C@@]2(C)[C@@H](CC[C@]3(C)[C@@H]2C(=O)C=C2[C@@H]4[C@@H](C)[C@H](C)CC[C@]4(C)CC[C@]23C)[C@@]1(C)C(=O)O
solubility (PBS; pH 7.4): 6.45 µg/mL

Cc1ccc(C(C)(C)c2ccc(NC(=O)CN(C)c3ccccc3N3CCCC3=O)cc2)cc1
solubility (PBS; pH 7.4): 2.5 µM

CN1CCN(c2cccc(-c3ccc4ncnc(Nc5ccc(Cl)c(Cl)c5)c4c3)c2)CC1
solubility (aqueous buffer; pH 7.4; 25 °C): < 1.7 µM

CCN(CC)CCCOc1ccc2c(=O)c3c([nH]c2c1)CCCC3
solubility (absorbance; aqueous buffer; 90 min; pH 7.4): > 500 µM

OCc1ccc(-c2nn(Cc3ccccn3)c3cccnc23)o1
solubility (aqueous buffer; 6 h; pH 7.4): > 30 µg/mL

c1cc(-c2ccc3ncnc(Nc4ncco4)c3c2)nc(N2CCOCC2)n1
solubility (aqueous buffer; pH 7.4; 25 °C): 3 µM

COc1ccc(Oc2ccc3c(=O)c4c(F)cc(Cl)cc4[nH]c3c2)cc1
solubility (absorbance; aqueous buffer; 90 min; pH 7.4): < 3.12 µM

Cc1ccc(Oc2ccc(NC(=O)CNc3ccccc3-n3cncn3)cc2)cc1
solubility (PBS; pH 7.4): 15 µM

O=[N+]([O-])c1ccc(Nc2ncnc3ccc(-c4cccc(N5CCOCC5)c4)cc23)cc1C(F)(F)F
solubility (aqueous buffer; pH 7.4; 25 °C): < 0.4 µM

O=c1c2ccc(Oc3ccc(OC(F)(F)F)cc3)cc2[nH]c2cc(F)c(Cl)cc12
solubility (absorbance; aqueous buffer; 90 min; pH 7.4): < 3.12 µM

Cc1ncsc1-c1ccc(CNC(=O)[C@@H]2C[C@@H](O)CN2C(=O)[C@@H](NC(=O)COCCOCCOCCNC(=O)C[C@@H]2N=C(c3ccc(Cl)cc3)c3c(sc(C)c3C)-n3c(C)nnc32)C(C)(C)C)cc1
solubility (HPLC; water; pH 6.9): 45 µg/mL
